Assay outcomes deposited in PubChem by Broad Institute.
T cruzi growth-1: T. cruzi intracellular proliferation inhibitors, primary screen, cell-based, beta-gal Tulahuen parasites, NIH3T3 host, luminescence | T. cruzi beta-gal in NIH3T3, GalScreen luminescence, 90 h | inhibition, % at 8.34 µM | 77,000 tested, 5.9% active;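 active = mean inhibition above about 93%, with at least 55% of replicates each passing it, limit read from the data, passing the limit was not always enough; inconclusive = only one of those two conditions holds; inactive = neither condition holds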
KDM4C inh: inhibitors of GASC-1 (KDM4C) histone demethylase, primary screen, biochemical, single concentration HTS; Lysine-specific demethylase 4C (Homo sapiens), Q9H3R0; GST-KDM4C 2-372, H3K9me3 peptide, LANCE TR-FRET; inhibition, % at 12.5 µM; 96,000 tested, 0.15% active; AID 720574, 2013;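 active = mean replicate inhibition above about 25%, with at least 55% of replicates also reaching it, limit read from the data, passing the limit was not always enough; inconclusive = only one of those two conditions met; inactive = neither condition met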
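reagent = H3K9me3 peptide substrate, Fe(II), 2-oxoglutarate | system = GST-tagged GASC-1 (JMJD2C) catalytic fragment, aa 2-372 | amount = enzyme final amount 10 nM | read-out = Fall in 671/618 emission ratio as inhibition | medium = HEPES buffer, pH 7.5, plus ascorbate | schedule = 30 min reaction, 60 min detection, RT | measured by = LANCE TR-FRET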
IDH1 R132H inh: inhibitors of IDH1 R132H reductase, primary screen, biochemical, plate reader, single point; Isocitrate dehydrogenase [NADP] cytoplasmic (Homo sapiens), O75874; diaphorase/resazurin fluorescence, 60 min; inhibition, % at 10 µM; 70,000 tested, 0.18% active; in the data active = inhibition above about 34%; inconclusive = no clear call, values can overlap the other calls; inactive = below about 11%
Target sequence (O75874 whole entry R132H): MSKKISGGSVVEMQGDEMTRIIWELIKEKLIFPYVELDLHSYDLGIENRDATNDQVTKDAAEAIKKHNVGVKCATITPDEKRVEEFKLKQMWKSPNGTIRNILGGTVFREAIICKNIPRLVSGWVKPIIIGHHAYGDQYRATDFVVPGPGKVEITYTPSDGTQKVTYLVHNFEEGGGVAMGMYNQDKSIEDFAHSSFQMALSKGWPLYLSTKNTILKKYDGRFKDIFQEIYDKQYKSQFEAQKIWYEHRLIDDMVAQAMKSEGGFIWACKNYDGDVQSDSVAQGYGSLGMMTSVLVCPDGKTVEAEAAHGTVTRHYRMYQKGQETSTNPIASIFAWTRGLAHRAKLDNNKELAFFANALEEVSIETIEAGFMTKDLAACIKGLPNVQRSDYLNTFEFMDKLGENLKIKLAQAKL
T cruzi growth-2: T. cruzi intracellular proliferation inhibitors, confirmation, cell-based, NIH3T3 host, beta-gal parasite, luminescence, cherry-pick; T. cruzi beta-gal in NIH3T3, GalScreen luminescence, 90 h; inhibition, % at 8.35 µM; 5,600 tested, 72% active; shares compounds with T cruzi growth-1; AID 651739, 2012;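 active = mean replicate inhibition above about 95% and at least 55% of replicates individually reaching it, limit read from the data; inconclusive = only one of the two criteria is met; inactive = neither criterion is met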
T cruzi growth-3: inhibitors of intracellular T. cruzi replication, confirmation, NIH3T3 host cells, beta-gal parasites, cherry-pick, set 2; shares compounds with T cruzi growth-1; T. cruzi beta-gal in NIH3T3, GalScreen luminescence, 90 h; inhibition, % at 2.09 µM; 5,600 tested, 21% active; AID 651740, 2012;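 active = mean inhibition above about 95%, with at least 55% of replicates also reaching it, limit read from the data; inconclusive = meets just one of the two conditions; inactive = meets neither condition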
3T3 cytotox: cytotoxicity in mouse NIH/3T3 fibroblasts, confirmation, cytotoxicity control for T. cruzi proliferation inhibitor project, cell-based, cherry-pick, single point; shares compounds with T cruzi growth-1; AID 651742, 2012; cytotoxicity (signal decrease), % at 8.35 µM; 5,600 tested, 14% active; NIH/3T3 viability, CellTiter-Glo ATP luminescence, 90 h;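 active = mean signal decrease across replicates above about 35% based on untreated-well scatter, with enough replicates individually passing, limit read from the data; inconclusive = no rule stated though some were filed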
NIH3T3 tox 2: NIH/3T3 fibroblast cytotoxicity, confirmation, cytotoxicity control, cell-based, cherry-pick, single point, set 2; NIH/3T3 viability, CellTiter-Glo ATP luminescence, 90 h; 5,600 tested, 56% active; shares compounds with T cruzi growth-1; inhibition, % at 24.9 µM;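 active = mean loss of cell viability signal at or above a set limit, and enough replicates individually reaching it; inconclusive = meets only the mean limit or only the replicate share; inactive = meets neither condition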
Hits are given with their value. The full list was thinned out, with hits kept by preference.

Results for C[C@@H]1CCCCO[C@H](CN(C)S(=O)(=O)c2cccs2)[C@H](C)CN([C@@H](C)CO)C(=O)c2cc(NC(=O)NC3CCCCC3)ccc2O1 ?
T cruzi growth-1: 99.7; IDH1 R132H inh: inactive; T cruzi growth-2: 105.2; T cruzi growth-3: inactive; 3T3 cytotox: inactive; NIH3T3 tox 2: inactive

What do the screens show for `COc1cccc(-c2ccc3c(c2)O[C@H](CN(C)C(=O)C2CC2)[C@@H](C)CN([C@@H](C)CO)S3(=O)=O)c1`?
T cruzi growth-1: inactive; KDM4C inh: inactive

How did C[C@@H]1CCCCO[C@H](CN(C)Cc2ccc(C(F)(F)F)cc2)[C@@H](C)CN([C@H](C)CO)C(=O)c2cc(NS(=O)(=O)c3cccs3)ccc2O1 do in these assays?
T cruzi growth-1: inactive; KDM4C inh: inactive

What do the screens show for `CS(=O)(=O)N(CC(=O)Nc1cccc(C(F)(F)F)c1)c1cc(Cl)c(Cl)cc1Cl`?
IDH1 R132H inh: inactive

What do the screens show for `COc1ccc(S(=O)(=O)N2CC[C@@H]3[C@H](CO)Nc4ccc(-c5ccc(C#N)cc5)cc4[C@@H]32)cc1`?
T cruzi growth-1: 109; KDM4C inh: inactive; T cruzi growth-2: 101; T cruzi growth-3: 103; 3T3 cytotox: 42; NIH3T3 tox 2: 49

What do the screens show for `C[C@@H]1CN([C@H](C)CO)S(=O)(=O)c2ccc(C#CCN(C)C)cc2O[C@H]1CN(C)S(=O)(=O)c1cccc(F)c1`?
KDM4C inh: inactive; IDH1 R132H inh: inactive

How did COc1cc(NC(=O)COc2ccc(Br)cc2)ccc1NC(=O)c1cc2ccccc2o1 do in these assays?
IDH1 R132H inh: inactive

What do the screens show for `O=C(NCCN1CCOCC1)c1cc(-n2cnnc2)ccc1Cl`?
IDH1 R132H inh: inactive

Results for CN(CC(=O)Nc1ccccc1-c1ccccc1)S(=O)(=O)c1cc(Cl)ccc1Cl ?
IDH1 R132H inh: inactive

How did COCC(=O)N1[C@H](C#N)[C@H](c2ccc(C#Cc3ccccc3F)cc2)[C@@H]1CO do in these assays?
T cruzi growth-1: 102.1; KDM4C inh: inactive; T cruzi growth-2: 102.9; T cruzi growth-3: inactive; 3T3 cytotox: inactive; NIH3T3 tox 2: inconclusive

How did C[C@H]1CN([C@@H](C)CO)S(=O)(=O)c2ccc(-c3cccc(F)c3)cc2O[C@H]1CN(C)C(=O)Nc1cc(F)ccc1F do in these assays?
T cruzi growth-1: 112.0; KDM4C inh: inactive; IDH1 R132H inh: inactive; T cruzi growth-2: 104.7; T cruzi growth-3: 102.3; 3T3 cytotox: 62.8; NIH3T3 tox 2: 42.2

Results for COc1ccc(NC(=O)Nc2ccc3c(c2)C(=O)N([C@@H](C)CO)C[C@@H](C)[C@H](CN(C)Cc2ccc(Cl)c(Cl)c2)OCCCC[C@@H](C)O3)cc1 ?
T cruzi growth-1: 125.5; KDM4C inh: inactive; IDH1 R132H inh: inactive; T cruzi growth-2: 99.7; T cruzi growth-3: 116.9; 3T3 cytotox: inactive; NIH3T3 tox 2: inactive

Results for Cc1ccc(OCCCSc2nc(C)cc(=O)[nH]2)c(I)c1 ?
IDH1 R132H inh: inactive

What do the screens show for `CC(C)c1cc(C(=O)N2CCOCC2)c(NC(=O)c2cc(-c3cccnc3)nc3ccc(Br)cc23)s1`?
IDH1 R132H inh: inactive

How did CC(=O)N1CCCCN2[C@H](CO)[C@@H](c3ccc(-c4ccc(F)cc4)cc3)[C@@H]2C1 do in these assays?
T cruzi growth-1: inactive; KDM4C inh: inactive

What do the screens show for `CN(C)CC#Cc1ccc([C@H]2[C@H](CO)N3CCCCN(C(=O)CN(C)C)C[C@@H]23)cc1`?
T cruzi growth-1: inconclusive; KDM4C inh: inactive; T cruzi growth-2: inactive; T cruzi growth-3: inactive; 3T3 cytotox: inactive; NIH3T3 tox 2: inactive

How did CCc1csc(N2[C@@H](C#N)[C@H](c3ccc(-c4cccc(F)c4)cc3)[C@@H]2CO)n1 do in these assays?
T cruzi growth-1: 105; KDM4C inh: inactive; T cruzi growth-2: 103; T cruzi growth-3: inactive; 3T3 cytotox: inactive; NIH3T3 tox 2: inactive

Results for COc1c(O[C@@H]2O[C@H](C(=O)O)[C@@H](O)[C@H](O)[C@H]2O)cc2oc(-c3ccccc3)cc(=O)c2c1O ?
IDH1 R132H inh: inactive
